40 molecules from ChEMBL document CHEMBL4229555, “Design, synthesis and structure-activity relationship study of novel naphthoindolizine and indolizinoquinoline-5,12-dione derivatives as IDO1 inhibitors” (Bioorg Med Chem, 2018) can be followed below.

Experiment [1] concerns the target T1, Indoleamine 2,3-dioxygenase 1 (Homo sapiens, UniProt P14902). Description: Inhibition of IDO1 (unknown origin) assessed as reduction in N'-formlylkynurenine formation at 1 uM using D-Tryptophan as substrate in presence of ascorbate and methylene blue relative to control.
Target sequence in this assay (P14902 whole entry, looked up): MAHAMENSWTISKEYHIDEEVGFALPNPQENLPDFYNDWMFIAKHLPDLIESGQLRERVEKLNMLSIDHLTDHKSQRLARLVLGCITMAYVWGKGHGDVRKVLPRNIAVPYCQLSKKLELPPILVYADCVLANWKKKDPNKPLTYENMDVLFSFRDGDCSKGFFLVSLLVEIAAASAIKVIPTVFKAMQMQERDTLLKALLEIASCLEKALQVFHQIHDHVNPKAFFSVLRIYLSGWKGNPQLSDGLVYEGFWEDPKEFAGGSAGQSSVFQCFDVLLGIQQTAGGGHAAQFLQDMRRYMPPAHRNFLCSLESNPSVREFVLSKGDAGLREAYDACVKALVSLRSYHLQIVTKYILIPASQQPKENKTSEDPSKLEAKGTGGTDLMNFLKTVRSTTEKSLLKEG
The target in experiment [2] is T1, Indoleamine 2,3-dioxygenase 1. As to the kind of experiment: Inhibition of IDO1 (unknown origin) assessed as reduction in N'-formlylkynurenine formation using D-Tryptophan as substrate in presence of ascorbate and methylene blue. Conditions: in the assay text read “ascorbate” for “aspartate”. The method in brief: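 Room-temperature reaction: 20 nM IDO, 2 mM D-Trp, 20 mM ascorbate, 3.5 μM methylene blue, 0.2 mg/mL catalase in 50 mM potassium phosphate pH 6.5. Initial rates tracked continuously by absorbance rise at 321 nm (N'-formylkynurenine); IC50 by nonlinear regression, normalized dose-response fit.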
Target sequence in this assay (P14902 whole entry): as the sequence (P14902 whole entry, looked up) above

Experiment [3] addresses T2, Tryptophan 2,3-dioxygenase (Homo sapiens, UniProt P48775). Description: Inhibition of recombinant TDO (unknown origin) assessed as reduction in N-formylkynurenine formation at 10 uM using L-Tryptophan as substrate after 75 mins by UV absorption method relative to control. The method in brief:
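Room-temperature UV assay: recombinant TDO with 200 μM L-tryptophan in TDO assay buffer plus inhibitor, 75 min incubation, then absorbance at 321 nm for N-formylkynurenine. Buffer substituted for TDO as blank.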
Target sequence in this assay (P48775 whole entry, looked up): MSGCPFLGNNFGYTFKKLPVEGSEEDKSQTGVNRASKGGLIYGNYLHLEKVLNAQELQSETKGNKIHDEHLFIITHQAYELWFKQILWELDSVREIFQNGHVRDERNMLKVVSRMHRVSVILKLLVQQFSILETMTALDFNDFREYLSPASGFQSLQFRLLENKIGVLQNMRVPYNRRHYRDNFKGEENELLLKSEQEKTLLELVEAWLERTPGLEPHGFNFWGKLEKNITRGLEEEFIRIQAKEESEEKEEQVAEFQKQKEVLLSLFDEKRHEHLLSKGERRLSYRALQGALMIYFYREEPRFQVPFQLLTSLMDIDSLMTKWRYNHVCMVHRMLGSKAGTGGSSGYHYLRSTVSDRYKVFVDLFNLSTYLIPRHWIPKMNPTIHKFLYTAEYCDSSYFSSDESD

Experiment [4] concerns the target T2, Tryptophan 2,3-dioxygenase. As to the kind of experiment: Inhibition of recombinant TDO (unknown origin) assessed as reduction in N-formylkynurenine formation using L-Tryptophan as substrate after 75 mins by UV absorption method. In short, it runs like this:
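Recombinant TDO reaction at room temperature in TDO assay buffer with 200 μM L-tryptophan and inhibitor, incubated 75 min; N-formylkynurenine measured by UV absorbance at 321 nm. Blank used buffer in place of enzyme. IC50 from nonlinear regression with normalized dose-response fit.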
Target sequence in this assay (P48775 whole entry): as the sequence (P48775 whole entry, looked up) above

Experiment [5] deals with T1, Indoleamine 2,3-dioxygenase 1. Description: Inhibition of IFN-gamma-stimulated IDO1 in human HeLa cells at 1 uM after 24 hrs by Ehrlich's reagent based assay relative to control. It is filed as cell-based. In short, it runs like this:
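IFN-γ (100 ng/mL, 24 h) induction of IDO1 in HeLa cells plated at 40,000/well after 24 h adherence; inhibitor in DMSO, 24 h incubation. Reaction ended with 30% TCA, heated 30 min at 50 °C, centrifuged, supernatant reacted with Ehrlich reagent 10 min at room temperature; read at 490 nm.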
Target sequence in this assay (P14902 whole entry, looked up): as the sequence (P14902 whole entry, looked up) above

For experiment [6] the target is unchanged. Description: Inhibition of IFN-gamma-stimulated IDO1 in human HeLa cells after 24 hrs by Ehrlich's reagent based assay. It is filed as cell-based. The method in brief:
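HeLa cells (40,000/well) adhered 24 h, stimulated with 100 ng/mL human recombinant IFN-γ for 24 h, then given inhibitor in DMSO from 10 μM top dose, 3-fold dilutions to 0.1 μM, for 24 h. Stopped with 30% TCA, 30 min at 50 °C, centrifuged; supernatant mixed with Ehrlich reagent 10 min at room temperature, absorbance at 490 nm.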
Target sequence in this assay (P14902 whole entry): as the sequence (P14902 whole entry, looked up) above

The subject of another experiment is HeLa. Description: Cytotoxicity against human HeLa cells after 48 hrs by MTT assay. It is filed as functional, cell-based. The method in brief: (§1)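 Cells seeded at 3-4 × 10^3 per well and incubated overnight, then exposed to compounds added from 10 mM DMSO stock for 48 h; 1% DMSO as negative control.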
(In general: Formazan colour is commonly taken as a measure of viable cells.)

The test system of the next experiment is HEK-293T. Description: Cytotoxicity against HEK293T cells after 48 hrs by MTT assay. The following applies: Homo sapiens. It is filed as cell-based. The method in brief:
as §1

Another experiment relates to MCF7. Description: Cytotoxicity against human MCF7 cells after 48 hrs by MTT assay. It is filed as functional, cell-based. Conditions: MCF7, 48 h. The method in brief:
as §1

For the molecule `O=C1c2cccnc2C(=O)c2c1c(C(=O)Nc1cccc(Cl)c1)c1ccccn21`, the inhibition (as a rule, how much of the control response was suppressed) in experiment [1] was 29.5%.
For the molecule `CN(C)CCNC(=O)c1c2c(n3ccccc13)C(=O)c1cccnc1C2=O`, the IC50 (commonly the point on the concentration scale where inhibition reaches its midpoint) in [2] amounted to 188 nM; in [4], 7.15 µM; in [6] it was 1240 nM. In addition, the figures for the inhibition in experiment [3], in experiment [5] and in experiment [1] were 88%, 81% and 77%, respectively.
Turning to `Cc1ccn2c3c(c(C(=O)O)c2c1)C(=O)c1cccnc1C3=O`, the IC50 in [2] came out at 394 nM. Further, the inhibition in experiment [1] was determined as 70%.
In the case of `O=C(O)c1cccc(NC(=O)c2c3c(n4ccccc24)C(=O)c2ncccc2C3=O)c1`, the IC50 came to 148 nM in experiment [2] and 41.6 µM in experiment [4]. Moreover, the results for the inhibition in [5] and in [1] were 9% and 74.5%, respectively.
Turning to `COc1ccn2c3c(c(C(=O)O)c2c1)C(=O)c1cccnc1C3=O`, in experiment [2], the IC50 stood at 299 nM. In experiment [1], the inhibition came out at 69%.
Take `CCOC(=O)c1c2c(n3ccccc13)C(=O)c1ncccc1C2=O`: the inhibition in experiment [1] was 35%.
On to `O=C(O)c1cccc(NC(=O)c2c3c(n4ccccc24)C(=O)c2cccnc2C3=O)c1`, for which the results for the IC50 in [2] and in experiment [4] were 390 nM and over 100 µM, respectively. Moreover, the inhibition in experiment [1] was 71.5%.
As to `CN(C)CCNC(=O)c1c2c(n3ccccc13)C(=O)c1ncccc1C2=O`, the IC50 in [2] came to 127 nM; in experiment [4], 3.35 µM; in experiment [6] it was 738 nM. In addition, the inhibition was 91% in experiment [3], 43% in experiment [5] and 78% in experiment [1].
Take `O=C1c2cccnc2C(=O)c2c1c(C(=O)Nc1ccccc1)c1ccccn21`: the IC50 stood at 361 nM in experiment [2] and 7.3 µM in [4]. In experiment [1], the inhibition was 68%.
As to `O=C1c2cccnc2C(=O)c2c1c(C(=O)O)c1cc(I)ccn21`, in [2], the IC50 was determined as 117 nM. Also, the values for the inhibition in experiment [5] and in experiment [1] were 12% and 67%, respectively.
On to `CSc1ccn2c3c(c(C(=O)NCCN(C)C)c2c1)C(=O)c1ncccc1C3=O`, for which the figures for the concentration for half-maximal inhibition (IC50) in experiment [2] and in [6] were 39 nM and 372 nM, respectively. Further, the inhibition was determined as 77% in experiment [5] and 80.5% in experiment [1].
Turning to `O=C1c2ncccc2C(=O)c2c1c(C(=O)Nc1cccc(Cl)c1)c1ccccn21`, in experiment [1], the inhibition turned out to be 34%.
Same read-out and setting: the value for `COc1ccn2c3c(c(C(=O)O)c2c1)C(=O)c1ncccc1C3=O` was 47%; that for `CN(C)CCNC(=O)c1c2c(n3ccccc13)C(=O)c1ccccc1C2=O` was 27%.
On the same count and under the same terms, the value for `O=C1c2ncccc2C(=O)c2c1c(Cc1ccccc1)c1ccccn21` was 56%.
Regarding `Cc1ccccc1NC(=O)c1c2c(n3ccccc13)C(=O)c1cccnc1C2=O`, the IC50 in experiment [2] was 134 nM; in [4] it was over 100 µM; in experiment [6], 2660 nM. The inhibition in experiment [5] was 38%; in [1], 64%.
`O=C1c2ccccc2C(=O)c2c1c(C(=O)NCCCO)c1ccccn21`: in experiment [1], the inhibition worked out at 15%.
With `O=C1c2ncccc2C(=O)c2c1c(C(=O)O)c1ccccn21`, the IC50 in experiment [2] was found to be 1190 nM. Also, in experiment [1], the inhibition came to 58%.
Regarding `O=C1c2cccnc2C(=O)c2c1c(C(=O)O)c1ccccn21`, in experiment [2], the IC50 was determined as 288 nM. The inhibition in [3] is 28%; in experiment [1], 70%.
As to `CSc1ccn2c3c(c(C(=O)NCCN(C)C)c2c1)C(=O)c1cccnc1C3=O`, the IC50 in [2] turned out to be 50 nM; in experiment [6], 1080 nM. The inhibition amounted to 42% in [5] and 72.5% in experiment [1].
On to `COC(=O)c1c2c(n3ccccc13)C(=O)c1cccc(O)c1C2=O`, for which the half-inhibitory concentration (IC50) in experiment [2] came out at 87 nM. Further, the inhibition in [5] came to 12%; in [1], 77%.
For `O=C1c2ncccc2C(=O)c2c1c(C(=O)O)c1cc(I)ccn21`, in experiment [2], the IC50 was determined as 420 nM. The inhibition in experiment [1] was 67%.
Consider `CCOC(=O)c1c2c(n3ccccc13)C(=O)c1ccccc1C2=O`, for which the IC50 in experiment [2] was found to be 332 nM. The inhibition in experiment [1] was 68%.
Take `CCOC(=O)c1c2c(n3ccccc13)C(=O)c1cccnc1C2=O`: the IC50 in experiment [2] came to 977 nM. In addition, the inhibition in experiment [3] was found to be 14%; in experiment [1], 61%.
Regarding `O=C1c2ncccc2C(=O)c2c1c(C(=O)Nc1ccccc1)c1ccccn21`, the figures for the IC50 in experiment [2] and in experiment [4] were 119 nM and over 100 µM, respectively. Besides, the inhibition amounted to 25% in [5] and 62% in experiment [1].
`COC(=O)c1c2c(n3ccccc13)C(=O)c1ccccc1C2=O`: the IC50 in [2] was 156 nM. Also, the inhibition in experiment [3] came out at 40%; in experiment [5], 24%; in experiment [1] it was 77%.
As for `COc1cccc2c1C(=O)c1c(O)c3c(c(O)c1C2=O)C[C@@](O)(C(=O)CO)C[C@@H]3O[C@H]1C[C@H](N)[C@H](O)[C@H](C)O1` [DOXORUBICIN], the IC50 came out at 660 nM in the experiment with HeLa and 1130 nM in the experiment with HEK-293T.
Take `Cc1ccn2c3c(c(C(=O)O)c2c1)C(=O)c1ncccc1C3=O`: the inhibition in experiment [1] is 54%.
For `O=C1c2ccccc2C(=O)c2c1c(C(=O)NCCO)c1ccccn21`, in experiment [1], the inhibition came out at 22%.
On to `NC(=S)NNC(=O)c1c2c(n3ccccc13)C(=O)c1ncccc1C2=O`, for which the IC50 in experiment [2] was 23 nM; in experiment [4], 1.2 µM; in the experiment on HeLa, over 20000 nM; in the experiment with MCF7, over 20 µM; in the experiment with HEK-293T it was over 20000 nM. Moreover, the inhibition is 22% in experiment [5] and 74.5% in experiment [1].
On to `CN(C)CCCNC(=O)c1c2c(n3ccccc13)C(=O)c1ccccc1C2=O`, for which the inhibition in experiment [1] was 24%.
Regarding `CC(C)OC(=O)c1c2c(n3ccccc13)C(=O)c1ccccc1C2=O`, in experiment [1], the inhibition was 13%.
Same read-out and setting: the value for `CN(C)CCNC(=O)c1c2c(n3ccccc13)C(=O)c1cccc(O)c1C2=O` was 29%.
With `NS(=O)(=O)NCCNC1=NON/C1=C(/NO)Nc1ccc(F)c(Br)c1`, the values for the IC50 in [2] and in [6] were 73 nM and 7 nM, respectively. In experiment [5], this molecule gave an inhibition of 96%.
For the molecule `O=C1c2cccnc2C(=O)c2c1c(Cc1ccccc1)c1ccccn21`, the inhibition in [1] came out at 34%.
Consider `COC(=O)c1c2c(n3ccccc13)C(=O)c1ncccc1C2=O`, for which the IC50 in [2] was found to be 438 nM. In addition, the inhibition in [1] was 65%.
`O=C1c2c(O)cccc2C(=O)c2c1c(C(=O)O)c1ccccn21`: in experiment [1], the inhibition came to 60%.
Regarding `COC(=O)c1c2c(n3ccccc13)C(=O)c1cccnc1C2=O`, the IC50 in experiment [2] was determined as 448 nM. In addition, the inhibition in [1] was determined as 69%.
As for `Cc1ccccc1NC(=O)c1c2c(n3ccccc13)C(=O)c1ncccc1C2=O`, the IC50 in experiment [2] is 427 nM; in experiment [4] it was over 100 µM. In experiment [1], the inhibition turned out to be 74%.
As for `O=C1c2ccccc2C(=O)c2c1c(C(=O)O)c1ccccn21`, the 50% inhibitory concentration (IC50) in [2] stood at 714 nM. Besides, the inhibition in [1] amounted to 61%.
